UCH37 inh – inhibitors of human deubiquitinating enzyme UCH37. purified proteasome/UCH37, Ub-AMC cleavage fluorescence. inhibition, % (no concentration beside the values). actives 0.33% (n = 330,000). AID 588478;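 active means mean inhibition over replicate wells above about 20%, limit read from the data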;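 further: 0% = compound-free wells with enzyme and 100% = wells lacking proteasome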
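system = Proteasome-associated human UCH37 deubiquitinase | amount = 0.15 nM proteasome as dispensed | medium = pH 7.4 Tris-HCl (50 mM) with ovalbumin, ATP-MgCl2, DTT | incubation = 30 min preincubation with enzyme, 25 min cleavage at room temperature | detection = AMC fluorescence 355/460 nm | read-out basis = percent inhibition | controls = no-proteasome and no-compound wells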
APOBEC3A inh – human APOBEC3A DNA deaminase inhibition | P31941 | recombinant A3A, FAM/TAMRA ssDNA deamination fluorescence | inhibition, % at 20 µM | actives 0.41% (n = 330,000) | AID 493011;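 active means at least 40% inhibition at 20 µM here, with at most 30% in a related deaminase screen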;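 further: plate controls were A3A with DMSO for no effect and wells lacking A3A enzyme for full effect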
AHR activator – human AHR activation; P35869; activation, % at 5 µM; actives 2.5% (n = 320,000); AHR-responsive luciferase reporter cells, luminescence; in the data active means activation above about 47%;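 further: 0% = vehicle wells and 100% = reference agonist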
APOBEC3G inh – blocks human APOBEC3G single-stranded DNA deamination. inhibition, % at 20 µM. recombinant A3G, ssDNA deamination FAM/TAMRA fluorescence. Q9HC16. actives 0.28% (n = 330,000);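 active means inhibition of at least 40% at 20 µM, with no more than 30% in the related APOBEC3A deaminase screen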;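 further: plate controls were DMSO wells with A3G for no effect and wells lacking A3G enzyme for full effect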
Arrestin-AP2 inh – human beta-arrestin and AP2 interaction inhibition; actives 0.31% (n = 340,000); inhibition, % at 10 µM; FITC-arrestin peptide / GST-AP2 beads, flow cytometry; AP2 beta2 appendage carries R879A mutation;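 active means inhibition above a set limit, near 3 SD of compounds lacking own fluorescence, cut at about 54% in these data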;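 further: plate controls were DMSO wells for no effect and 5 µM unlabelled arrestin peptide for full effect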
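System: GST-AP2 R879A glutathione beads | Also added: FITC-arrestin peptide, 50 nM | Times: 12 min plus 1 h, RT | Signal: Bead flow cytometry, FITC channel | Buffer or medium: PBS with 0.05% Tween 20 and 0.1% BSA | Read-out basis: Percent drop in bead-associated FITC signal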
PolyA inh – blocks polyadenylation in yeast reporter cells; AID 1875; activity score, % at 12 µM; S. cerevisiae SKY197-pL101 polyadenylation reporter, beta-gal luminescence; efflux-impaired pdr1/pdr3 knockout yeast; score 100 = 6 SD above DMSO; actives 0.02% (n = 300,000);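 active means lowest replicate activity score at least 50, where 100 means six control SD above control mean; inconclusive means lowest score under 50 but half or more replicates reach 50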;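 further: yeast exposed to compound for 9 h at 30 °C; higher score means more reporter readthrough which indicates perturbed polyadenylation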
AHR act cf – confirmation of human aryl hydrocarbon receptor activators; AID 2845; shares compounds with AHR activator; activation, % at 9 µM; human cells, AHR-responsive luciferase reporter, luminescence; actives 87% (n = 2,300); in the data active means activation above about 49%;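 further: HepG2 hepatoma cells carrying a DRE-driven firefly luciferase reporter; 0% = vehicle wells and 100% = reference agonist wells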
PXR act counter – PXR activation, counter-screen for AHR activators | activation, % at 11.6 µM | cell-based PXR reporter, luciferase luminescence | actives 88% (n = 2,300) | shares compounds with AHR activator | AID 434939; in the data active means activation above about 11%;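 further: human hepatoma DPX-2 cells expressing full-length human PXR; 0% = DMSO and 100% = reference agonist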
Target sequence (O75469 whole entry, looked up): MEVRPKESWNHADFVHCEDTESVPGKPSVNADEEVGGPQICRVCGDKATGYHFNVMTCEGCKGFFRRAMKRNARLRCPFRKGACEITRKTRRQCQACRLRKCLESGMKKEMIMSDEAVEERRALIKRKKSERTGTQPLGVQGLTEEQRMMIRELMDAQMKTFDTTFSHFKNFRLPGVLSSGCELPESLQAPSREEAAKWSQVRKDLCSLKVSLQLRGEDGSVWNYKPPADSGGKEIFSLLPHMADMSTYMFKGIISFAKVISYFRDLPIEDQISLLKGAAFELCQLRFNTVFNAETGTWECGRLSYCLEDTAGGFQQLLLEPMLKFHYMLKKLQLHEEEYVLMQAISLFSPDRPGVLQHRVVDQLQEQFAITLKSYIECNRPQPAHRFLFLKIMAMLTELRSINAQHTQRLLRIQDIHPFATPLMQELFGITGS
The depositor's hits bear a star; ? = inconclusive; · = no result given. Shown are actives, neighbours in structure and some others; about 3.4% of the full set was active somewhere.

SMILES	UCH37 inh	APOBEC3A inh	AHR activator	APOBEC3G inh	Arrestin-AP2 inh	PolyA inh	AHR act cf	PXR act counter
COc1ccc(NS(=O)(=O)c2cccc(C(=O)N/N=C(/C)c3ccc(-n4ccnc4)cc3)c2)cc1	-11	·	·	·	29	·	·	·
COc1cc(-c2cc(-c3ccc(N)cc3)[nH]c(=O)c2C#N)cc(OC)c1OC	-5	1	101*	-13	4	-4	84*	17*
O=C(NN=Cc1ccc(Br)o1)c1cccnc1	10	·	·	·	·	·	·	·
COc1ccc([C@H]2CC(=O)C=C(c3cccc(F)c3OC)C2)cc1	0	-2	0	-11	1	·	·	·
Cc1ccc(C(=O)Nc2cccc(C(F)(F)F)c2)cc1Nc1ncnc2nc[nH]c12	·	1	84*	12	·	-4	39	30*
Nc1c(Cl)cc(-c2csc(N3CCCC3c3nc4cc(Cl)c(N5CCCCC5)cc4n3CCCO)n2)cc1Cl (stereo not drawn)	1	-3	86*	9	-3	28	86*	197*
CCN(/N=C/C=C/c1ccccc1)c1cc(=O)n(C)c(=O)[nH]1	·	-1	132*	-7	-13	-15	33	8
N#C/C(=C\c1ccc([N+](=O)[O-])cc1)C(=O)Nc1ccccc1O	2	-4	42	-3	-5	0	·	·
COc1ccc(/C=C/C(=O)Oc2cccc(C=NNC(=O)COc3c(C)cccc3C)c2)cc1	-2	·	·	·	·	·	·	·
O=[N+]([O-])c1cccc(-c2n[nH]c(=S)n2Cc2ccccc2)c1	5	-7	-2	29	0	16	·	·
CCn1c(=O)c(C(=O)NNC(=O)c2ccccc2Br)c(O)c2ccccc21	-1	1	9	-5	2	43	·	·
NS(=O)(=O)c1cccc(NC(=O)Nc2ccccc2)c1	2	5	8	9	14	-13	·	·
Cn1cncc1C#Cc1c(C=O)n(C)c2ccccc12	-7	0	114*	-9	30	·	109*	23*
O=C(Cn1cnc2ccccc2c1=O)Nc1ccc2c(c1)OCO2	1	-4	93*	-4	-8	4	70*	17*
COc1ccc(-c2c(C)nc3c(-c4ccccn4)cnn3c2N)cc1	-122	·	·	·	25	-20	·	·
Cc1ccc(CSc2nc3c(c(SCC(=O)O)n2)CCCC3)cc1	2	8	-1	1	-7	-10	·	·
O=S(=O)(Nc1cc(Sc2cccc3cccnc23)c(O)c2ccccc12)c1ccc(F)cc1	7	·	85*	·	·	-14	25	132*
CCc1c(C)c2c(C)nn(-c3ccccc3)c2[nH]c1=O	0	0	97*	-5	-4	-2	94*	24*
Cc1cc(N/N=C\c2ccccc2)nc(-c2ccccc2O)n1	·	-4	82*	-4	-4	8	108*	15*
COc1ccc(OC)c2sc(NC(=O)CCS(=O)(=O)c3ccccc3)nc12	·	3	115*	1	-8	-7	63*	24*
CCCNc1nc(Cl)nc(Nc2ccc(Cl)cc2)n1	-2	-3	127*	-2	-9	-10	91*	·
C=C1c2cc3c(cc2NC(=S)N1Cc1ccccc1)OCO3	·	-3	86*	15	32	-12	65*	145*
COCCCn1c(O)c(/C=C2/N=C(C#N)C(=Nc3ccc(C)cc3)O2)sc1=S	12	·	·	·	·	·	·	·
N#Cc1nc(-c2ccccc2Cl)oc1N1CCCCC1	-71	4	27	1	36	-10	·	·
O=C(O)c1cccc([N+](=O)[O-])c1C(=O)Nc1cccc2ccccc12	-3	-1	84*	-1	11	-3	32	1
Cc1cc(C)c2c(c1)SC1=NC(c3ccccc3)(C(F)(F)F)NC(=O)N12 (stereo not drawn)	2	-4	91*	-6	0	20	66*	21*
Cc1cc[n+](-c2[nH]c(=O)sc2C=N/N=C(\[O-])c2ccccc2)cc1C	10	·	·	·	·	·	·	·
Oc1ccc(N=Nc2ccc(Br)cc2)c(O)c1	·	-3	89*	-5	-16	-8	61*	9
Cc1cc(C)n(-c2nc(-c3cccc(Cl)c3)cs2)n1	0	-1	109*	-3	-7	-7	101*	22*

Bioassay records (PubChem)
